This passage reports inhibition, ED50 and IC50 results from ChEMBL document CHEMBL1129329, “Structure-activity studies of 6-substituted decahydroisoquinoline-3-carboxylic acid AMPA receptor antagonists. 2. Effects of distal acid bioisosteric substitution, absolute stereochemical preferences, and in vivo activity” (J Med Chem, 1996).

Assay [1] concerns the target Glutamate NMDA receptor (Rattus norvegicus) (UniProt P35439+Q00959+Q00960+Q00961+Q62645+Q8VHN2+Q9R1M7). The assay is described as follows: Compound was tested for NMDA receptor antagonistic activity by measuring its ability to inhibit depolarizations induced by 40 uM NMDA in rat cortical slice preparation at 100 uM. The format is functional.
In assay [2] the test system is Mus musculus. Briefly: Effective dose to block maximal electroshock-induced convulsions in mice, administered intraperitoneally. It is filed as functional. To be noted: ip. Background: Protection in the maximal electroshock model is a classic sign of anticonvulsant action.
Assay [3] deals with T1, Glutamate receptor ionotropic, AMPA (Rattus norvegicus, UniProt P19490+P19491+P19492+P19493). Briefly: Binding affinity against Ionotropic glutamate receptor AMPA using [3H]AMPA 19755 radioligand. The format is protein-complex assay.
Assay [4] has as its system Mus musculus. The assay is described as follows: Effective dose to produce neurological impairments in mice using the horizontal screen assay, administered intraperitoneally. It is filed as functional. The note with it: ip. Put shortly: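 Mice dosed intraperitoneally 30 min before testing were placed on a horizontal screen, which was then turned upside down. Unimpaired mice climb back to the top within 2 min; failure indicates neurological impairment. This was done before MES testing.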

For assay [5], the target named is T1, Glutamate receptor ionotropic, AMPA. Briefly: Compound was tested for AMPA receptor antagonistic activity by measuring its ability to inhibit depolarizations induced by 10 uM quisqualic acid in rat cortical slice preparation. The format is functional.
Assay [6] has as its target Glutamate receptor ionotropic, kainate. Briefly: Antagonism at Ionotropic glutamate receptor kainate by inhibition of depolarizations induced by 10 uM kainic acid in rat cortical slice preparation. It is filed as functional.
In assay [7] the target is Glutamate NMDA receptor. Briefly: Antagonism at NMDA receptor by inhibition of depolarizations induced by 40 uM NMDA in rat cortical slice preparation. The format is functional.
Assay [8] addresses Glutamate receptor ionotropic, kainate. Briefly: Binding affinity against Ionotropic glutamate receptor kainate using [3H]-Kainic acid 19755 radioligand. The format is protein-complex assay. Put shortly:
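Displacement of radioligand binding in rat cortical tissue: [3H]AMPA for AMPA sites, [3H]kainic acid for kainate sites. Assays run in triplicate unless otherwise indicated; some IC50 values come from a single assay.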

Assay [9] deals with Glutamate NMDA receptor. The assay is described as follows: Affinity of [3H]-CGS- 19755 radioligand to rat N-methyl-D-aspartate (NMDA) receptor. It is filed as protein-complex assay.
Assay [10] deals with Mus musculus. Briefly: Effective dose to block ATPA-induced muscle rigidity in mice at a dose of 30 mg/kg administered intraperitoneally. The note with it: ip.
The test system of assay [11] is Mus musculus. Briefly: Effective dose to block lethality induced by 200 mg/kg ip dose of NMDA. It is filed as functional. To be noted: route intraperitoneal. Put shortly:
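Mice dosed ip 30 min before a 200 mg/kg ip NMDA challenge; protection from lethality recorded and ED50 (mg/kg, ip) derived.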

Assay [12] concerns Mus musculus. Briefly: Effective dose to block ATPA-induced muscle rigidity in mice at a dose of 30mg/kg, administered intravenously. It is filed as functional. To be noted: iv. The method, boiled down:
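Mice given test agent ip 30 min before iv challenge with ATPA (30 mg/kg), a systemic AMPA agonist that produces characteristic muscle rigidity.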

In assay [13] the target is Glutamate receptor ionotropic, AMPA (Rattus norvegicus, UniProt P19491+P19492+P19493+P19490). Briefly: Compound was tested for AMPA receptor antagonistic activity by measuring its ability to inhibit depolarizations induced by 40 uM AMPA in rat cortical slice preparation; agonist. It is filed as functional.
Assay [14] deals with Mus musculus. Briefly: Minimum effective dose to block the lethality induced by 200 mg/kg ip dose of NMDA. The format is functional. The note with it: route intraperitoneal. Put shortly: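 Mice dosed ip 30 min before a 200 mg/kg ip NMDA challenge. Minimum effective dose is the lowest dose giving greater than 50% protection from lethality among all mice tested.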

Sequence of Glutamate receptor ionotropic, AMPA (Rattus norvegicus, UniProt P19491+P19492+P19493+P19490) (P19491 whole entry): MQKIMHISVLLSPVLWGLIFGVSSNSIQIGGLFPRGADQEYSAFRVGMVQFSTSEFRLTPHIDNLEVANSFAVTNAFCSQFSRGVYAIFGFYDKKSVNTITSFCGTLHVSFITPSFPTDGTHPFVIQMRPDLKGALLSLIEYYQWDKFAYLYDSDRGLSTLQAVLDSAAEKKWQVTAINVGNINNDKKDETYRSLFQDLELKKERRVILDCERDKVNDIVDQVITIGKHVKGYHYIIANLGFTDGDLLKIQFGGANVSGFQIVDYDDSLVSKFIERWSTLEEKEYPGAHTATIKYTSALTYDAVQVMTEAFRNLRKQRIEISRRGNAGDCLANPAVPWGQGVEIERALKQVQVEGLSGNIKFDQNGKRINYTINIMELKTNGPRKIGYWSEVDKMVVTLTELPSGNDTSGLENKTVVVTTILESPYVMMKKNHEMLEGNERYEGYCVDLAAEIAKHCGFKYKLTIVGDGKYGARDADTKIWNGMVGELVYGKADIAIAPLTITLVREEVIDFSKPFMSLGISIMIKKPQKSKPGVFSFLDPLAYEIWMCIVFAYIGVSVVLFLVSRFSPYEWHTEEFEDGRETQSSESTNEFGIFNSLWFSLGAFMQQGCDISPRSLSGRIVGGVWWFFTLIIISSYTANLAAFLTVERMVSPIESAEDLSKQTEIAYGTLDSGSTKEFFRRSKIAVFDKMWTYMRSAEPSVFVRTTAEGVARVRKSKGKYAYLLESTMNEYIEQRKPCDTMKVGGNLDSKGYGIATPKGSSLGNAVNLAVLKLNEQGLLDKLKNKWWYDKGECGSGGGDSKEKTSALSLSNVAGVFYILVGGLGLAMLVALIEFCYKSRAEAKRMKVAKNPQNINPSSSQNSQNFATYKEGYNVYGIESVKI
Sequence of Glutamate receptor ionotropic, AMPA (Rattus norvegicus, UniProt P19491+P19492+P19493+P19490) (P19492 whole entry): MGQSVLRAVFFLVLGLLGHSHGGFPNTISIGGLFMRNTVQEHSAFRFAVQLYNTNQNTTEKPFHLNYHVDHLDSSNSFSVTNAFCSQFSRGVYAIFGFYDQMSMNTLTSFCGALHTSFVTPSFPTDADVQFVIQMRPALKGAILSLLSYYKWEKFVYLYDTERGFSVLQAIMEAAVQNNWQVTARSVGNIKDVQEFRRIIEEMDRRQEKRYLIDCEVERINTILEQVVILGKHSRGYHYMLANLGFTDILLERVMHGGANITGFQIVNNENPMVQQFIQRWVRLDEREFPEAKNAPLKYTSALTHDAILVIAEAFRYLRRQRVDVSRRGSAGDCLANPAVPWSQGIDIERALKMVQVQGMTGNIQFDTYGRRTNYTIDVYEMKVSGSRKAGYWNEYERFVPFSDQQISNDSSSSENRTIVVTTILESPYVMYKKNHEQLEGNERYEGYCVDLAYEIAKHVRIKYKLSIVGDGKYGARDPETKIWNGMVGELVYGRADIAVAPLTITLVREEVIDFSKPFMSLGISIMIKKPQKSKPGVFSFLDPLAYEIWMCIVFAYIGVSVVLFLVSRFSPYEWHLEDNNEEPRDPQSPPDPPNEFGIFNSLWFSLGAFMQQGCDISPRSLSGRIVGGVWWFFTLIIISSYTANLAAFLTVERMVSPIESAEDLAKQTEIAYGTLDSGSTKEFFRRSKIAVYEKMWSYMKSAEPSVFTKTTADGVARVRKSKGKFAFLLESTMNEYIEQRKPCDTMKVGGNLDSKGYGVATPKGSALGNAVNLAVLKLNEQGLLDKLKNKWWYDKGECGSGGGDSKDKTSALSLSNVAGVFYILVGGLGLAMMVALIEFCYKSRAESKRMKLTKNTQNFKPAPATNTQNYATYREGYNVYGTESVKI
Sequence of Glutamate receptor ionotropic, AMPA (Rattus norvegicus, UniProt P19491+P19492+P19493+P19490) (P19493 whole entry): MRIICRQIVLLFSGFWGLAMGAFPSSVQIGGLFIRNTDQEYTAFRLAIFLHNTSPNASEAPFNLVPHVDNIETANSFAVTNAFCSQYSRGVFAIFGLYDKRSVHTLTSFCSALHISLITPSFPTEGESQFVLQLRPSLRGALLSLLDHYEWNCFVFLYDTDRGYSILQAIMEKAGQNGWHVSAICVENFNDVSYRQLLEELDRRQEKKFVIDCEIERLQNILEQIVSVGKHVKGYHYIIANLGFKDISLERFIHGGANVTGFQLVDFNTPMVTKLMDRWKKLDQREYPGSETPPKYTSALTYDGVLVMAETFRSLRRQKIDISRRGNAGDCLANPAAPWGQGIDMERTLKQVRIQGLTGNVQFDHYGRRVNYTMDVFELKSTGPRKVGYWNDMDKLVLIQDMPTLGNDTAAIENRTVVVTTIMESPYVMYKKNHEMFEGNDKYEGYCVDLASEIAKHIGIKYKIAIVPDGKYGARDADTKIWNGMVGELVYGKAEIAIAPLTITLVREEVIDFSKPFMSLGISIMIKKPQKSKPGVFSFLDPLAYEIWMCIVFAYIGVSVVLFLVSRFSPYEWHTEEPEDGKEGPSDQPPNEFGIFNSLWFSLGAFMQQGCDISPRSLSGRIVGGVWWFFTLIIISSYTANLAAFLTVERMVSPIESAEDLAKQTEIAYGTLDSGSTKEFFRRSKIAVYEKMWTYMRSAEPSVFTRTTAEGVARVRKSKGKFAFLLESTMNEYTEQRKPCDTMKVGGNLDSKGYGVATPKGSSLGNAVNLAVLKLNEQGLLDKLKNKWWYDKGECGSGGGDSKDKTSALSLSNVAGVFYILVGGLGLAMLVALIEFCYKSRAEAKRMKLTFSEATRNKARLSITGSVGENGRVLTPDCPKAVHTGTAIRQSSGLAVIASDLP
Sequence of Glutamate receptor ionotropic, AMPA (Rattus norvegicus, UniProt P19491+P19492+P19493+P19490) (P19490 whole entry): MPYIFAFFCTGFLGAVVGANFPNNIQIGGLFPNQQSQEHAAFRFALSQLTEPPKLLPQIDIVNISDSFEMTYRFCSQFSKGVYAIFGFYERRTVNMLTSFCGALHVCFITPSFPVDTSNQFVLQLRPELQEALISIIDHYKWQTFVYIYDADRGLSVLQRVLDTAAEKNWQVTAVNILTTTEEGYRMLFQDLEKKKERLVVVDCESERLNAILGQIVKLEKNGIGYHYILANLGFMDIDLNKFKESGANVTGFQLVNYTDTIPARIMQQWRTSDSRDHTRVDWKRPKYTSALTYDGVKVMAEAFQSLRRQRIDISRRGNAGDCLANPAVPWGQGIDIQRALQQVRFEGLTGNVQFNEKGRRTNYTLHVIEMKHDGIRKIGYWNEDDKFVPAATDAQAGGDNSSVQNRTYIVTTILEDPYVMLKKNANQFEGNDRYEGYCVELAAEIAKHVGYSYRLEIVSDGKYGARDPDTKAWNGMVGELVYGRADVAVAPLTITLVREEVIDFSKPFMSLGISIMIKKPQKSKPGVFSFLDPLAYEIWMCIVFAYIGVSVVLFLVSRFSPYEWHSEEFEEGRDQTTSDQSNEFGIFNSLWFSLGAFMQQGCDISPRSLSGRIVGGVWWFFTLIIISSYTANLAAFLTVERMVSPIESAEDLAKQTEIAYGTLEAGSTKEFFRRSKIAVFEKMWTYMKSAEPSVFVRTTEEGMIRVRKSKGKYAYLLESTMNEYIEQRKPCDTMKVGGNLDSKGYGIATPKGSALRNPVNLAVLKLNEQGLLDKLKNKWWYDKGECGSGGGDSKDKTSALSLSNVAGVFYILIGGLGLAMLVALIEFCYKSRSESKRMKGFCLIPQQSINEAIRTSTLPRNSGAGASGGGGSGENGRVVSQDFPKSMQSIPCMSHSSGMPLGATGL

For orientation: inhibition means the drop in the measured response relative to a control, in per cent. Read a high inhibition as strong suppression. `O=C(O)[C@@H]1C[C@H]2C[C@@H](CCc3nn[nH]n3)CC[C@H]2CN1` had an inhibition in [1] of 60%.
A word on the ED50: it is the dose at which the effect has come halfway, by size or by number of responders. As usually defined, the IC50 is the concentration needed to halve the response being measured. In the case of `O=C(O)CC[C@H]1CC[C@H]2CN[C@H](C(=O)O)C[C@H]2C1`, the ED50 in the assay with Mus musculus [2], in the assay on Mus musculus [4] and with Mus musculus [10] was over 100 mg/kg throughout. Further, the IC50 in assay [3] is 27.8 µM; in [5], 42 µM; in [6], over 100 µM; against Glutamate NMDA receptor [7], 57 µM; in assay [8] it was over 100 µM; on Glutamate NMDA receptor [9], 43.9 µM.
In the case of `O=C(O)[C@@H]1C[C@H]2C[C@@H](c3nnn[nH]3)CC[C@H]2CN1`, the ED50 worked out at 24.1 mg/kg in the assay on Mus musculus [2], 19.4 mg/kg in the assay on Mus musculus [11] and 44.5 mg/kg with Mus musculus [12].
Regarding `O=C(O)[C@@H]1C[C@H]2C[C@@H](Cn3nnnc3S)CC[C@H]2CN1` (racemic), the IC50 result in assay [13] was “Agonist”; in [3], 12.9 µM; in [8], 16.7 µM; on Glutamate NMDA receptor [9], over 10 µM.
As to `O=C(O)[C@@H]1C[C@H]2C[C@@H](OCc3nn[nH]n3)CC[C@H]2CN1`, the ED50 came to 24.7 mg/kg in the assay with Mus musculus [2], 21 mg/kg in the assay on Mus musculus [4], 80 mg/kg with Mus musculus [14] and 30.6 mg/kg in the assay on Mus musculus [10].
